Source: ChEMBL document CHEMBL5154945, “Discovery and Optimization of Pyrrolopyrimidine Derivatives as Selective Disruptors of the Perinucleolar Compartment, a Marker of Tumor Progression toward Metastasis” (J Med Chem, 2022)
Activity calls are given as the source filed them. No cut-off for these calls is given here.

Experiments:
[1] = molecular target: D(1A) dopamine receptor (Homo sapiens) (UniProt P21728); assay: Binding affinity to D1 receptor (unknown origin) at 10000 nM by radioligand displacement assay relative to control
[2] = molecular target: 5-hydroxytryptamine receptor 1B (Homo sapiens) (UniProt P28222); assay: Binding affinity to 5-HT1B receptor (unknown origin) at 10000 nM by radioligand displacement assay relative to control
PC-3M [3] = assay: Antiproliferative activity against human PC-3M cells expressing PTB/GFP fusion protein assessed as inhibition of nucleolar volume measured after 24 hrs by Nucleolar-id Green Detection based confocal microscopic analysis; assay type: functional, cell-based
A549 = assay: Anticancer activity against human A549 cells assessed as cell growth inhibition; assay type: functional, cell-based; settings: dose 1-100 µM, DDE = dose-dependent effect
TK-10 = assay: Anticancer activity against human TK-10 cells assessed as cell growth inhibition; assay type: functional, cell-based; settings: dose 1-100 µM, DDE = dose-dependent effect
[4] = AUC (0 to 48 hrs) in female BALB/c mouse at 5 mg/kg, ip at 48 hrs by LC-MS/MS analysis; assay type: ADME, organism-based; design: time 48 hrs, dose 5 mg/kg, route ip; settings: in vivo
Summary of the method: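 Fed female BALB/c mice, about 6–8 weeks old and 25–30 g, received a single IP dose. The vehicle was 5-10% NMP + 20% PEG400 + 70-75% (25% HP-β-CD in water), with the drug at 2.5/0.5 mg/mL. Blood was taken by retro-orbital puncture under isoflurane into K2EDTA tubes, 3 mice per time point, over 48 h. Plasma was prepared at 2000 g, 5 min, 4 °C, and measured by LC/MS/MS.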

[5] = molecular target: 5-hydroxytryptamine receptor 3A (Homo sapiens) (UniProt P46098); assay: Binding affinity to 5-HT3 receptor (unknown origin) at 10000 nM by radioligand displacement assay relative to control
A498 = assay: Anticancer activity against human A498 cells assessed as cell growth inhibition; assay type: functional, cell-based; settings: dose 1-100 µM, DDE = dose-dependent effect
SF-295 = assay: Anticancer activity against human SF-295 cells assessed as cell growth inhibition; assay type: functional, cell-based; settings: dose 1-100 µM, DDE = dose-dependent effect
KM12 = assay: Anticancer activity against human KM12 cells assessed as cell growth inhibition; assay type: functional, cell-based; settings: dose 1-100 µM, DDE = dose-dependent effect
[6] = molecular target: Kappa-type opioid receptor (Homo sapiens) (UniProt P41145); assay: Binding affinity to KOR receptor (unknown origin) at 10000 nM by radioligand displacement assay relative to control
ACHN = assay: Anticancer activity against human ACHN cells assessed as cell growth inhibition; assay type: functional, cell-based; settings: dose 1-100 µM, DDE = dose-dependent effect
PC-3M [7] = assay: Anticancer activity in human PC-3M cells expressing PTB/GFP fusion protein assessed as perinucleolar compartment disassembly and measured after 24 hrs by Hoechst 33342 staining based microscopic method; assay type: functional, cell-based
Summary of the method: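 Imaged by high-content microscopy. Nuclei with PNC spots ≥3 and >0 scored positive. PNC prevalence % = PNC-positive nuclei/total nuclei ×100, normalized to DMSO (0% activity) and 0% PNC (−100%). IC50 from concentration-response.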

UACC-257 = assay: Anticancer activity against human UACC-257 cells assessed as cell growth inhibition; assay type: functional, cell-based; settings: dose 1-100 µM, DDE = dose-dependent effect
[8] = molecular target: 5-hydroxytryptamine receptor 2B (Homo sapiens) (UniProt P41595); assay: Binding affinity to 5-HT2B receptor (unknown origin) at 10000 nM by radioligand displacement assay relative to control
HCC 2998 = assay: Anticancer activity against human HCC 2998 cells assessed as cell growth inhibition; assay type: functional, cell-based; settings: dose 1-100 µM, DDE = dose-dependent effect
[9] = Tmax in female BALB/c mouse at 25 mg/kg, ip and measured upto 48 hrs by LC-MS/MS analysis; assay type: ADME, organism-based; settings: in vivo
Summary of the method: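 Fed female BALB/c mice, about 6–8 weeks old and 25–30 g, received a single IP dose of 5 or 25 mpk in NMP/PEG400/HP-β-CD aqueous vehicle (0.5 mg/mL for the 5 mpk dose). Three mice per time point were sampled up to 48 h by retro-orbital bleed under isoflurane into K2EDTA. Plasma was spun at 2000 g, 4 °C, frozen at -80 °C, and assayed by LC/MS/MS.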

COLO 205 = assay: Anticancer activity against human COLO 205 cells assessed as cell growth inhibition; assay type: functional, cell-based; settings: dose 1-100 µM, DDE = dose-dependent effect
U-251 = assay: Anticancer activity against human U-251 cells assessed as cell growth inhibition; assay type: functional, cell-based; settings: dose 1-100 µM, DDE = dose-dependent effect
[10] = molecular target: GABA-A receptor; anion channel (Homo sapiens) (UniProt P14867+P47870+P18507+P28472+P48169+Q99928+Q9UN88+P34903+O00591+O14764+Q8N1C3+P18505+P78334+P47869+P31644+Q16445); assay: Binding affinity to GABAA receptor (unknown origin) at 10000 nM by radioligand displacement assay relative to control; assay type: protein-complex assay
[11] = mouse, in vivo, ip, 50 mg/kg, 48 h
[12] = molecular target: Alpha-1D adrenergic receptor (Homo sapiens, UniProt P25100); assay: Binding affinity to alpha1D receptor (unknown origin) by radioligand displacement assay
SN12C = assay: Anticancer activity against human SN12C cells assessed as cell growth inhibition; assay type: functional, cell-based; settings: dose 1-100 µM, DDE = dose-dependent effect
HOP-62 = assay: Anticancer activity against human HOP-62 cells assessed as cell growth inhibition; assay type: functional, cell-based; settings: dose 1-100 µM, DDE = dose-dependent effect
SK-MEL-28 = assay: Anticancer activity against human SK-MEL-28 cells assessed as cell growth inhibition; assay type: functional, cell-based; settings: dose 1-100 µM, DDE = dose-dependent effect
[13] = molecular target: Alpha-2B adrenergic receptor (Homo sapiens) (UniProt P18089); assay: Binding affinity to alpha2B receptor (unknown origin) at 10000 nM by radioligand displacement assay relative to control
HT-29 = assay: Anticancer activity against human HT-29 cells assessed as cell growth inhibition; assay type: functional, cell-based; settings: dose 1-100 µM, DDE = dose-dependent effect
SK-OV-3 = assay: Anticancer activity against human SK-OV-3 cells assessed as cell growth inhibition; assay type: functional, cell-based; settings: dose 1-100 µM, DDE = dose-dependent effect
[14] = molecular target: Alpha-1B adrenergic receptor (Homo sapiens) (UniProt P35368); assay: Binding affinity to alpha1B receptor (unknown origin) at 10000 nM by radioligand displacement assay relative to control
HCT-15 = assay: Anticancer activity against human HCT-15 cells assessed as cell growth inhibition; assay type: functional, cell-based; settings: dose 1-100 µM, DDE = dose-dependent effect
NCI-H522 = assay: Anticancer activity against human NCI-H522 cells assessed as cell growth inhibition; assay type: functional, cell-based; settings: dose 1-100 µM, DDE = dose-dependent effect
PC-3M [15] = assay: Antiproliferative activity against human PC-3M cells expressing PTB/GFP fusion protein assessed as cell growth inhibition at < 100 nM and measured every four hrs for 130 hrs by IncuCyte zoom live cell analysis; assay type: functional, cell-based; settings: DDE = dose-dependent effect
Summary of the method: (§1)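 PC3M cells stably expressing GFP-PTB, grown in DMEM with 10% FBS and 1% penicillin/streptomycin, seeded at 1.25×10^4 cells/ml in 384-well plates and left overnight at 37 °C, 5% CO2. Compound added in DMEM to give 11 final concentrations from 10 nM to 20 μM. Brightfield images were taken every 4 h for about 130 h and scored as percent confluence.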

PC-3 = assay: Anticancer activity against human PC-3 cells assessed as cell growth inhibition; assay type: functional, cell-based; settings: dose 1-100 µM, DDE = dose-dependent effect
NCI-H23 = assay: Anticancer activity against human NCI-H23 cells assessed as cell growth inhibition; assay type: functional, cell-based; settings: dose 1-100 µM, DDE = dose-dependent effect
PC-3M [16] = assay: Antiproliferative activity against human PC-3M cells expressing PTB/GFP fusion protein assessed as cell growth inhibition at 0.1 to 10 uM and measured every four hrs for 130 hrs by IncuCyte zoom live cell analysis; assay type: functional, cell-based; settings: dose 0.1-10 µM; summary of the method: as §1

Sequence of D(1A) dopamine receptor (Homo sapiens) (P21728 whole entry): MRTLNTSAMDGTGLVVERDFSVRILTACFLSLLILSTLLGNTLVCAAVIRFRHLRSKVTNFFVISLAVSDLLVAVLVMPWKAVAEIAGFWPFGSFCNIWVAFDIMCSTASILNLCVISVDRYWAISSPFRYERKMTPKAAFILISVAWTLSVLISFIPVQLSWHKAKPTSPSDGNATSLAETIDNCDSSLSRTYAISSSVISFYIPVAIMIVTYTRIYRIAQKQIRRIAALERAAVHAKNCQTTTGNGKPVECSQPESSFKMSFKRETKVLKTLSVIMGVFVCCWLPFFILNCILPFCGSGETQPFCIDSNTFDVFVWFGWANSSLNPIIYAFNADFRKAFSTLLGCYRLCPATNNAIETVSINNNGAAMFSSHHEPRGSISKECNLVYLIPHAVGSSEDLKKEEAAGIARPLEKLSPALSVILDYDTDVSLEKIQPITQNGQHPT
Sequence of 5-hydroxytryptamine receptor 1B (Homo sapiens) (P28222 whole entry, the tested form may be a part): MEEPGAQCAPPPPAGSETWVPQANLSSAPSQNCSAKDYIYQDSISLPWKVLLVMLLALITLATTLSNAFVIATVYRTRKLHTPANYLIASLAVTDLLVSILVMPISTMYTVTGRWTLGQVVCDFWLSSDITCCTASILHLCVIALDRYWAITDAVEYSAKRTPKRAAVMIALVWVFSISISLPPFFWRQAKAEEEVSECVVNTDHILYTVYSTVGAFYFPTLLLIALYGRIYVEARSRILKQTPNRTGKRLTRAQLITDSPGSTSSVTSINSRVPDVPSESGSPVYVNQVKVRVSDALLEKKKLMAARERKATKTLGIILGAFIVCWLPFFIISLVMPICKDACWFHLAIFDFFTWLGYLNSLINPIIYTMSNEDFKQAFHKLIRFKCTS
Sequence of Kappa-type opioid receptor (Homo sapiens) (P41145 whole entry): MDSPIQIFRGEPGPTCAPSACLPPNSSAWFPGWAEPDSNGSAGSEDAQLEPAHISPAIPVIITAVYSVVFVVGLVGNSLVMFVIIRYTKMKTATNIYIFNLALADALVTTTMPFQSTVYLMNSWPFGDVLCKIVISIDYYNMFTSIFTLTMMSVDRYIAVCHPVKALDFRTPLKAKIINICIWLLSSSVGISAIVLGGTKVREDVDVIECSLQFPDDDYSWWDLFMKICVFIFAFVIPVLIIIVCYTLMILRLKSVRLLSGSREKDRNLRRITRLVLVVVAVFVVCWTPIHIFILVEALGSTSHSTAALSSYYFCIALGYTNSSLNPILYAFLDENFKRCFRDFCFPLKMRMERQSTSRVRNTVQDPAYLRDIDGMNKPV
Sequence of Alpha-1D adrenergic receptor (P25100 whole entry): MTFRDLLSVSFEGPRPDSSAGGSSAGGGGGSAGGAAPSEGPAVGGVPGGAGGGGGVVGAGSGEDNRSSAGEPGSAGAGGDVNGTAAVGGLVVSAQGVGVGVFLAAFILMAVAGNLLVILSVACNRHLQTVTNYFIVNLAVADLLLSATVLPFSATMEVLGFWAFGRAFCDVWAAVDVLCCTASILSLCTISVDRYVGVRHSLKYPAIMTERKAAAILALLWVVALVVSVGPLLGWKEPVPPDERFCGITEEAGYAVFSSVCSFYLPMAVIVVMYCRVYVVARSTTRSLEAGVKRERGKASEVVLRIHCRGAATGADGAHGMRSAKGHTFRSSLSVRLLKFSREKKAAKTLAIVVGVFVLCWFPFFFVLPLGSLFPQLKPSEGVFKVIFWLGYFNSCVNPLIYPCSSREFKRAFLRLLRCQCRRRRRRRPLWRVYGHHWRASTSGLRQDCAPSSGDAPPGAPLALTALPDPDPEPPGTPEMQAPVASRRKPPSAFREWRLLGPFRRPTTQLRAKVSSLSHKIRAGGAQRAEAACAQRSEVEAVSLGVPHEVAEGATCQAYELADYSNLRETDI
Sequence of 5-hydroxytryptamine receptor 2B (Homo sapiens) (P41595 whole entry): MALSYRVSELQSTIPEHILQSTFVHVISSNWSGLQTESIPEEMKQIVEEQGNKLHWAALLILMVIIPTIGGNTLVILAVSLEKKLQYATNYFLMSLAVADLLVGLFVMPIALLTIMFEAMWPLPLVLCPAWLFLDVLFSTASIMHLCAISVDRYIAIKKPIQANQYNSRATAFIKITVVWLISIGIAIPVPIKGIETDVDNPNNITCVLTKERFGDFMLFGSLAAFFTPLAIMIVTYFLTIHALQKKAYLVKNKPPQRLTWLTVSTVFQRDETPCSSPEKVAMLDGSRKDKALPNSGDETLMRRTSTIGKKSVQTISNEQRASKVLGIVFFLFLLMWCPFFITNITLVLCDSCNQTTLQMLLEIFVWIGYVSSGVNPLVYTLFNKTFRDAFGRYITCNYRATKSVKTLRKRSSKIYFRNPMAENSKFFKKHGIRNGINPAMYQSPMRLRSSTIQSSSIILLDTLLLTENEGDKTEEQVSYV
Sequence of 5-hydroxytryptamine receptor 3A (Homo sapiens) (P46098 whole entry): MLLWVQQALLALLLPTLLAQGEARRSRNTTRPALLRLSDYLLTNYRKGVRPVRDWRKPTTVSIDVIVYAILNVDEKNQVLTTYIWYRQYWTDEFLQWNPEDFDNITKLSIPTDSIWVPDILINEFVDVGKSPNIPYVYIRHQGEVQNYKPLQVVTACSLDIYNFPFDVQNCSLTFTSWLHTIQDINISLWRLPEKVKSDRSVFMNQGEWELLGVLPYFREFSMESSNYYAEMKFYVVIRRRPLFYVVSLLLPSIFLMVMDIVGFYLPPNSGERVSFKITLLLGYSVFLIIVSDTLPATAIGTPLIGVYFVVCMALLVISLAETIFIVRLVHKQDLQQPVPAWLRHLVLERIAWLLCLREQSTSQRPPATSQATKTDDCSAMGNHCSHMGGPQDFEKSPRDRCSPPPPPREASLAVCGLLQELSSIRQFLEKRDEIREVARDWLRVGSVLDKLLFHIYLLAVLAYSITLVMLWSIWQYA
Sequence of Alpha-1B adrenergic receptor (Homo sapiens) (P35368 whole entry): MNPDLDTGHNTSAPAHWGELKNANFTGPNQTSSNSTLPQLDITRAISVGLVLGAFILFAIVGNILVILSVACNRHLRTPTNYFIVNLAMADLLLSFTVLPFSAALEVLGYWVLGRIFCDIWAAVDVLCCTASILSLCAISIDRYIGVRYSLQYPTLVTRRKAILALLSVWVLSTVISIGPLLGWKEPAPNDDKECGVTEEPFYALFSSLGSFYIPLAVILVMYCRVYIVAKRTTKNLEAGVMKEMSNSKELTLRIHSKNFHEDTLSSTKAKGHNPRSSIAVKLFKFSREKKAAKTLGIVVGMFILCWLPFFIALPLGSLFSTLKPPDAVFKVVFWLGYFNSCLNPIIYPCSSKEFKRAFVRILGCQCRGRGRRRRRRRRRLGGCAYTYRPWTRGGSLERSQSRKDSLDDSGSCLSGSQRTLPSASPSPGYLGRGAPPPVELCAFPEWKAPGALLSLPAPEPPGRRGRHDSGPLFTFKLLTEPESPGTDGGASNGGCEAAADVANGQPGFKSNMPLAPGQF
Sequence of Alpha-2B adrenergic receptor (Homo sapiens) (P18089 whole entry): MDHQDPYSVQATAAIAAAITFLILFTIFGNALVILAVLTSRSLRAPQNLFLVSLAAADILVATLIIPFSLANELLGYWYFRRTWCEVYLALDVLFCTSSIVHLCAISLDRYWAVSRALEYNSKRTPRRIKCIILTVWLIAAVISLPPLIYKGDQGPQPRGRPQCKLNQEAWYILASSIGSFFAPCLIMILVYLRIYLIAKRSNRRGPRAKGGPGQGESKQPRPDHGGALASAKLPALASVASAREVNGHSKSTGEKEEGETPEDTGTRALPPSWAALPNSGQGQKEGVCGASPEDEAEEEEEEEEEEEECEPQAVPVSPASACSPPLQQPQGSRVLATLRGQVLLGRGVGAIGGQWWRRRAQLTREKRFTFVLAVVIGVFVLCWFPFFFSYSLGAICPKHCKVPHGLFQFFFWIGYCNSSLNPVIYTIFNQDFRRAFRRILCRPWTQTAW

With `N=c1c2c(-c3ccccc3)c(-c3ccccc3)n(Cc3ccccc3)c2ncn1[C@H]1CC[C@H](O)CC1` [ML-246] the Activity [1] was < 50%, the Activity [2] was < 50% and the IC50 (PC-3M [3]) was 610 nM. For the same molecule, the Activity (A549) was “Dde”, the Activity (TK-10) was “Dde” and the AUC [4] was 6.08 µM·h. The Activity [5] was < 50%, the Activity (A498) was “Dde” and the Activity (SF-295) was “Dde”. The Activity (KM12) was “Dde”, the Activity [6] was < 50% and the Activity (ACHN) was “Dde”. For the same molecule, the IC50 (PC-3M [7]; read-out: IC50) was 200 nM, the IC50 (PC-3M [7]; read-out: pIC50 (converted)) was 178 nM and the Activity (UACC-257) was “Dde”. For the same molecule, the Activity [8] was < 50%, the Activity (HCC 2998) was “Dde” and the Tmax [9] was 30 min. The Activity (COLO 205) was “Dde”, the Activity (U-251) was “Dde” and the Activity [10] was < 50%. For the same molecule, the “beta t1/2” value [11] was 16.4 min, the Ki [12] was 3260 nM and the Activity (SN12C) was “Dde”. The Activity (HOP-62) was “Dde”, the Activity (SK-MEL-28) was “Dde” and the Activity [13] was < 50%. The Activity (HT-29) was “Dde”, the Activity (SK-OV-3) was “Dde” and the Activity [14] was < 50%. For the same molecule, the Activity (HCT-15) was “Dde”, the Activity (NCI-H522) was “Dde” and the Activity (PC-3M [15]) was “Dde”. For the same molecule, the Activity (PC-3) was “Dde”, the Activity (NCI-H23) was “Dde” and the Activity (PC-3M [16]) was “Active”.
